Measured values taken from article PMC8144669 (The Journal of Biological Chemistry, 2021).
One block for each molecule: values may come before it.

Assays:
Format in all cases: biochemical
[1] = molecular target: T1, M3RA (MLL3SET-RBBP5AS-ABM-ASH2LSPRY) (Homo sapiens, UniProt Q8NEZ4); experiment: Mass-spectrometry-based
In short: (§1)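 Enzyme (E. coli-expressed SET–RBBP5–ASH2L ternary complex) was preincubated 15 min with 0, 50 or 100 μM AdoHcy. […] Samples taken every 30 s were quenched with TFA (0.5% final) and chilled to 4 °C. Monomethylated peptide was measured by MALDI-TOF in a CHCA matrix. Data were analysed by Lineweaver–Burk plots and nonlinear fits to competitive, noncompetitive and uncompetitive models, choosing the best coefficient of determination and lowest error.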

[2] = molecular target: T2, M4RA (MLL4SET-RBBP5AS-ABM-ASH2LSPRY) (Homo sapiens, UniProt O14686); experiment: Mass-spectrometry-based
In short: as §1

[3] = molecular target: T1, M3RA (MLL3SET-RBBP5AS-ABM-ASH2LSPRY); experiment: Continuous enzyme-coupled methylation assay, M3RA
[4] = molecular target: T2, M4RA (MLL4SET-RBBP5AS-ABM-ASH2LSPRY); experiment: Continuous enzyme-coupled methylation assay, M4RA
[5] = substrate: C[S+](CC[C@H](N)C(=O)[O-])C[C@H]1O[C@@H](n2cnc3c(N)ncnc32)[C@H](O)[C@@H]1O; experiment: Continuous enzyme-coupled methylation assay, M3RA; conditions: other: H3P20 fixed at 1600 μM; pH 8.0; 30.0 °C
[6] = substrate: C[S+](CC[C@H](N)C(=O)[O-])C[C@H]1O[C@@H](n2cnc3c(N)ncnc32)[C@H](O)[C@@H]1O; experiment: Continuous enzyme-coupled methylation assay, M4RA; conditions: other: H3P20 fixed at 1600 μM; pH 8.0; 30.0 °C
[7] = Ki, varied AdoMet, global fit to Competitive model (Model Fit: Competitive)
[8] = varied substrate AdoMet, H3P20 constant 400 μM
[9] = varied substrate H3P20, AdoMet constant 200 μM

T2 sequence (Q15291 330-360 partner limits assumed, one chain of several): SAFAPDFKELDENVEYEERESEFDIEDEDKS
T2 sequence (Q9UBL3 380-599 partner limits assumed, one chain of several): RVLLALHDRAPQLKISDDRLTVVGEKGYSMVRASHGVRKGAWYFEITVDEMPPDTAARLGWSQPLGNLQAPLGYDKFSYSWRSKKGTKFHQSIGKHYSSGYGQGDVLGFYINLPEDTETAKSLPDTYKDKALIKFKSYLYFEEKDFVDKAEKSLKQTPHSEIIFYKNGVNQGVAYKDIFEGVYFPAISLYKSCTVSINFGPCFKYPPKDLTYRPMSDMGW
T1 sequence (Q15291 330-360 partner limits assumed, one chain of several): as the sequence (Q15291 330-360 partner limits assumed, one chain of several) above
T1 sequence (Q9UBL3 380-599 partner limits assumed, one chain of several): as the sequence (Q9UBL3 380-599 partner limits assumed, one chain of several) above

Ki [1, 7]: 4.19 µM
Inhibition pattern [1, 8]: Competitive
Inhibition pattern [1, 9]: Noncompetitive
Ki [2, 7]: 11.2 µM
Inhibition pattern [2, 8]: Competitive
Inhibition pattern [2, 9]: Noncompetitive
Molecule: Nc1ncnc2c1ncn2[C@@H]1O[C@H](CSCC[C@H](N)C(=O)O)[C@@H](O)[C@H]1O [AdoHcy, S-adenosylhomocysteine]

Kd [3]: 4.29 ± 0.44 µM
KBA ([3]; from secondary plots, Michaelis constant for formation of EAB from A to EB): 27.23 ± 3.05 µM
Kd [4]: 10.3 ± 0.46 µM
Molecule: C[S+](CC[C@H](N)C(=O)[O-])C[C@H]1O[C@@H](n2cnc3c(N)ncnc32)[C@H](O)[C@@H]1O (stereo partly shown) [AdoMet, S-adenosylmethionine]

Inhibition pattern [3, 8]: Competitive
Inhibition pattern [3, 9]: Noncompetitive
Inhibition pattern [4, 8]: Competitive
Inhibition pattern [4, 9]: Noncompetitive
Molecule: Nc1ncnc2c1ncn2[C@@H]1O[C@H](C[C@@H](N)CC[C@H](N)C(=O)O)[C@@H](O)[C@H]1O [Sinefungin]

Molecule: M3RA: ternary complex of MLL3 SET domain, RBBP5AS-ABM and ASH2LSPRY
kcat ([3]; from secondary plots): 0.108 ± 0.00783 s⁻¹

Molecule: M4RA: ternary complex of MLL4 SET domain, RBBP5AS-ABM and ASH2LSPRY
kcat ([4]; from secondary plots): 0.108 ± 0.00533 s⁻¹

B1: M3RA (MLL3SET-RBBP5AS-ABM-ASH2LSPRY) (Homo sapiens) (protein)
chain: SNVYLARSRIQGLGLYAARDIEKHTMVIEYIGTIIRNEVANRKEKLYESQNRGVYMFRMDNDHVIDATLTGGPARYINHSCAPNCVAEVVTFERGHKIIISSSRRIQKGEELCYDYK
Km [5]: 20.0 ± 1.5 µM
kcat [5]: 0.0833 ± 0.0017 s⁻¹

B2: M4RA (MLL4SET-RBBP5AS-ABM-ASH2LSPRY) (Homo sapiens) (protein)
chain: NNVYLARSRIQGLGLYAAKDLEKHTMVIEYIGTIIRNEVANRREKIYEEQNRGIYMFRINNEHVIDATLTGGPARYINHSCAPNCVAEVVTFDKEDKIIIISSRRIPKGEELTYDYQ
Km [6]: 6.9 ± 0.4 µM
kcat [6]: 0.08 ± 0.0017 s⁻¹
